Measured values: ChEMBL document CHEMBL1833817, “Synthesis and cytotoxicity of 8-cyano-3-substitutedalkyl-5-methyl-4-methylene-7-methoxy-3,4-dihydropyrido[4,3-d]pyrimidines” (Bioorg Med Chem Lett, 2011)

Legend:
Type in all cases: functional, cell-based
KB = assay: Cytotoxicity against human KB cells after 3 days by MTT assay; details: 72 h
Summary of the method: (§1)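 Exponential-phase cells seeded at 5 × 10⁴–1 × 10⁵ cells/mL in fresh medium, grown overnight, then treated with compounds dissolved in DMSO at selected concentrations for 3 days. MTT in PBS (10 mg/mL stock) added for 3 h. Formazan dissolved in DMSO and read at 540 nm, with PBS lacking MTT as blank. Inhibition rate taken from averaged OD; IC50 = concentration giving 50% growth inhibition. Coefficients of variation <10%.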

[1] = Cytotoxicity against human CNE2 cells after 3 days by MTT assay; details: CNE-2, 72 h; summary of the method: as §1
MGC-803 = assay: Cytotoxicity against human MGC803 cells after 3 days by MTT assay; details: MGC-803, 72 h; summary of the method: as §1

Row | SMILES | IC50 (KB) [nM] | IC50 [1] [nM] | IC50 (MGC-803) [nM]
1 | C=C1c2c(C)nc(OC)c(C#N)c2N=CN1CCCCCC | > 50000 | – | –
2 | C=C1c2c(C)nc(OC)c(C#N)c2N=CN1Cc1ccco1 | > 50000 | – | –
3 | C=C1c2c(C)nc(OC)c(C#N)c2N=CN1Cc1ccccc1 | > 50000 | – | –
4 | C=C1c2c(C)nc(OC)c(C#N)c2N=CN1Cc1ccc(Cl)cc1 | 20000 | – | –
5 | C=C1c2c(C)nc(OC)c(C#N)c2N=CN1Cc1cccc(C)c1 | 37000 | – | –
6 | C=C1c2c(C)nc(OC)c(C#N)c2N=CN1Cc1ccc(C)cc1 | 480 | 150 | 590
7 | C=C1c2c(C)nc(OC)c(C#N)c2N=CN1Cc1ccc(OC)cc1 | 670 | 180 | 670
8 | C=C1c2c(C)nc(OC)c(C#N)c2N=CN1CCc1ccc(Cl)cc1 | > 50000 | – | –
9 | COc1nc(C)c2c(C)ncnc2c1C#N | > 50000 | – | –
10 | C=C1c2c(C)nc(OC)c(C#N)c2N=CN1CC | > 50000 | – | –
11 | C=C1c2c(C)nc(OC)c(C#N)c2N=CN1CCC | > 50000 | – | –
